48 sequences from the EternaBench riboswitch data can be followed below.

This data set relates to MS2 coat protein. In words: apparent Kd, MS2 coat protein; higher = weaker binding; RNA-MaP array; FMN 200 µM where present. The method, boiled down: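 Each design was made on Illumina sequencing-chip clusters by stalled E. coli RNA polymerase and titrated with SNAP-549-labelled MS2 coat protein from 0.7 or 1.5 nM, doubling to 3 µM, in the absence and then the presence of constant ligand. The buffer was 100 mM Tris-HCl pH 7.5, 80 mM KCl, 4 mM MgCl2, BSA, DTT, yeast tRNA and Tween-20. The apparent Kd is the median of filtered per-cluster fits of binding curves, with green signal normalised to red-channel RNA signal and control-cluster median Fmax.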

[1] abbreviates: designed as: OFF switch for flavin mononucleotide, no ligand.
The mark [2] stands for this setting: ligand present: flavin mononucleotide, designed as: OFF switch for flavin mononucleotide.
[3] abbreviates: designed as: ON switch for flavin mononucleotide, no ligand.
Setting [4] is: ligand present: flavin mononucleotide, designed as: ON switch for flavin mononucleotide.

The term apparent Kd denotes the concentration giving half-maximal binding under the conditions of the assay. Consider “CUUAGACAUGAGGAUCACCCAUGUGAGGAUAUGAUGCGAUCGUGCUGACAUGAUCGCAUCAGAAGGCACAUAUG”, for which the “apparent Kd” value reads like this: under setting [1], 145 nM; under setting [2], 322 nM.
For “UUUUUACAUGAGGAUCACCCAUGUCAGGAUAUCAUUAUAUUUUAUUAUUUUAUUUAUAUGAGAAGGGACUAUUA” the same measures were 87.7 nM and 60.1 nM.
As to “GUCUUACAUGAGGAUCACCCAUGUGAGGAUAUCCCGGGCCCGGGCUUGCCCGGGCCCGGGAGAAGGCACAUGUU”, the “apparent Kd” value is 32.2 nM under setting [1] and 99.4 nM under setting [2].
For “AAAAAGUGAGGAUAUCGAAAAAAAAAAAAAAAAAAAAAAAACGAGAAGGCACAUGAGGAUCACCCAUGUAAAAA” the same measures were 35.8 nM and 44.9 nM.
For “GGACCGUCCAGAGUUGGCGGUCGGCAGGAUAUGACAUGAGGAUCACCCAUGUGAACUCCAUUGGGUCAGAAGGGCCACGACGAU” the same measures were 25.2 nM and 94.7 nM.
For the sequence “CAAUUUAGCGAGAAGGAGCGCCCGUAGGUACAUGAGGAUCACCCAUGUCCUUUGUGCUCUACGCGCUAGGAUAUCGAUAAACAG”, the “apparent Kd” value reads like this: under setting [1], 20.9 nM; under setting [2], 116 nM.
Regarding “GUGCCUUGGGAGAAGGCAGUAUGCAAAGCAUUCUGAGGAUAUUCAUACCGGAAACGGACAUGAGGAUCACCCAUGUGGCACAAA”, the “apparent Kd” value is 1210 nM under setting [3] and 64.6 nM under setting [4].
With “UGAUAGGACAGAGGAUAUACGUGCUAGAGAUACUAGCAAAGUUUCUUGACAUGAGGAUCACCCAUGUAGAAGGCUGUCCUAUCU”, the “apparent Kd” value runs as follows: under setting [1], 5.74 nM; under setting [2], 12.3 nM.
Turning to “GUGGUUGUCGUAGGAUAUGUAGGAUAUUCCUACAUGAGGAUCACCCAUGUUCGCAUGGAAGAAGGACAGAAGGACGAUGACCAU”, the “apparent Kd” value runs as follows: under setting [3], 1020 nM; under setting [4], 10.7 nM.
On to “UGCUACGUUUCGUAGCAGUGUCAUCGAGAAGGCCCUGACAUGAGGAUCACCCAUGUUGUUACAUGGGAGGAUAUCGAUGAUACA”, for which the “apparent Kd” value under setting [4] was found to be 5.16 nM.
Consider “CCAUGACAAAGUCAUGGAUAACGAACAUGAGGAUCACCCAUGUAGGAUAUGCUACUCAAAGAGUAGCAGAAGGACAUGUGCCUU”, for which the “apparent Kd” value reads like this: under setting [1], 36.1 nM; under setting [2], 263 nM.
For “AAUUAUUGAUGAGGAUAUUGUGGUGAAACACGACGAGAAGGCAUAUGUCACAUGAGGAUCACCCAUGUGAGCCUUGUGGAUAUA” the same measures were 52 nM and 112 nM.
With “GGCACCAUCACAGGAUAUGCUUUCCUUUGGGAAGCAGAAGGGUGUAACAUGAGGAUCACCCAUGUGGUGCCAGGGCGUGAGCCC”, the “apparent Kd” value under setting [3] stood at 164 nM and the “apparent Kd” value under setting [4] was 14 nM.
“UUGUACCGGUGAGGAUAUUUUUAAUAGAACUUUAUGAUAUACAUGAGGAUCACCCAUGUUACUUUAAAGAAGGCAUCGGAUUAU”: the “apparent Kd” value is, setting by setting: under setting [1], 18.9 nM; under setting [2], 14.8 nM.
For “GGAUGACAAAGUCAUCCAUUACGAACAUGAGGAUCACCCAUGUAGGAUAUGCUACUCAAAGAGUAGCAGAAGGACAUGUGUCUU” the same measures were 31.2 nM and 149 nM.
For the sequence “AGAUUUGUACAUGAGGAUCACCCAUGUUAAUAGGUGGUUGUCAGAAGGCAUUAAUAGAGAUUUAAUGAGGAUAUGAAUUAACAA”, the “apparent Kd” value worked out at 903 nM under setting [3] and 593 nM under setting [4].
On to “GCGUCAGAAUUAAUUGUGACAGGCAGAAGGCCAUAUCUUAUGUCAGACAUGAGGAUCACCCAUGUGGAGGAUAUGCAGUUACAC”, for which the “apparent Kd” value was found to be 11.5 nM under setting [1] and 19.1 nM under setting [2].
As to “CUUUUGUGAGGAUAUGUGGCUUCGAUCGUGAGAUCGAGGCUACAGAAGGCACAUGAGGAUCACCCAUGUUCCUU”, the “apparent Kd” value runs as follows: under setting [1], 17.6 nM; under setting [2], 69.7 nM.
For “UUAGGCUUCUAGAAGGCAGUCCAGCUGGAGGACUGAGGAUAUAGGCACCUAACAUGAGGAUCACCCAUGUUAGUGAUUCCUCAA” the same measures were 38.7 nM and 73 nM.
As to “UUGGACGUCGUAGGAUAUGUAGGAUAUUCCUACAUGAGGAUCACCCAUGUUGGCAUGGAAGAAGGACAGAAGGACGAUGUCCAU”, the “apparent Kd” value under setting [3] is 158 nM and the “apparent Kd” value under setting [4] is 4.94 nM.
For the sequence “AUUUAAUUUAGCGAGAUCACAUGAGGAUCACCCAUGUAUAUAUAGGAUAUCAGCUCGAAUAGAGCUGAGAAGGAUAUAUACCGC”, the “apparent Kd” value was 90.3 nM under setting [1] and 157 nM under setting [2].
Regarding “UAUAUAUAGUAAGGAUAUGUAUUUAUUUUAGAAACAGAAGGUACUGACAUGAGGAUCACCCAUGUUUUAGUGUGGGCAUGUAGA”, the “apparent Kd” value under setting [1] was 96.3 nM and the “apparent Kd” value under setting [2] was found to be 152 nM.
In the case of “ACAAGAUCAGGAUAUACAUGAGGAUCACCCAUGUAUAUCAAAAAAGGGCCUUCUACAUGUAGAAGGGAUCUUGU”, the “apparent Kd” value reads like this: under setting [1], 13.1 nM; under setting [2], 12.1 nM.
For “UACGUACAGAAGUACGCCGGGUCCAGAAGGGACAUGAGGAUCACCCAUGUACCGUUGAUUGCUUGUCAGGAUAUGGACCCGGCC” the same measures were 7.1 nM and 27.4 nM.
For the sequence “UAAUUAAGUGUGAGGAUAUGCUGGUCCUUGGAUCAGCAGAAGGCACAUGAGGAUCACCCAUGUAAUUUAUAUAU”, the “apparent Kd” value by setting is: under setting [1], 98.2 nM; under setting [2], 485 nM.
For “UAUAUAUAGUAAGGAUAUGUAACUAUUUUAUAAACAGAAGGUACUGACAUGAGGAUCACCCAUGUUUUAGUGUGGGCAUGUAGA” the same measures were 86.7 nM and 136 nM.
For “CCUGCACAUGAGGAUCACCCAUGUCAGGAUAUCUCGCCGUGAAGAGCAACACGGUAUUAGAGAAGGGACACGGG” the same measures were 25.1 nM and 23.3 nM.
As to “GCGUUCUUGUAGAAGGUACAAGAAAACUAUUAUUAACACAUGAAACAUGAGGAUCACCCAUGUAGUAAGGAUAUACAUGAACGC”, the “apparent Kd” value is 10.1 nM under setting [3] and 7.18 nM under setting [4].
Consider “UGAUAGGACAGAGGAUAUACGGCUAGGAGAUACUAGCUACUAUUCCUCACAUGAGGAUCACCCAUGUAGAAGGCUGUCCUAUCU”, for which the “apparent Kd” value reads like this: under setting [1], 16.9 nM; under setting [2], 148 nM.
As for “AAAAAAAAAACAUAGGAUAUCCGGGCCGGGACAUGAGGAUCACCCAUGUCAAAAAAAAUUGGCCCGGAGAAGGAUGAAAAAAAAAA”, the “apparent Kd” value is 15.5 nM under setting [3] and 14.9 nM under setting [4].
“UAUAUAUAGUAAGGAUAUGUAAUUAUUUUGUAAACAGAAGGUACUGACAUGAGGAUCACCCAUGUUUUAGUGUGGGCAUGUAGA”: the “apparent Kd” value under setting [1] stood at 117 nM and the “apparent Kd” value under setting [2] came out at 182 nM.
Consider “AAAAAAAAAAGUCAGGAUAUACAAAUUUUUACAUGAGGAUCACCCAUGUUAAGGAAAAAAAAAAAGUAGAAGGGACAAAAAAAAAA”, for which the “apparent Kd” value was found to be 27.3 nM under setting [3] and 17.6 nM under setting [4].
Turning to “AUUUGAAUCGUAGGAUAUCGCUUAAAUUUAACACGAGAAGGACGAACAUGAGGAUCACCCAUGUAUCAUGGUGUAGAUAAUUUG”, the “apparent Kd” value is, setting by setting: under setting [1], 82.5 nM; under setting [2], 353 nM.
Turning to “AUUAUUAUAUUAUACAUGAGGAUCACCCAUGUUAUAAGUCAUGAGGAUAUGGUAUUGUAGUUUUUCCAGAAGGCAUUUAACUUA”, the “apparent Kd” value reads like this: under setting [3], 10.3 nM; under setting [4], 6.04 nM.
In the case of “AGAAACUACGAGAAGGACAUGUGAAAAGCCGCAAACAUGAGGAUCACCCAUGUAGGAUAUCGUAGUUUCAGGAUCGUGAGAUCA”, the “apparent Kd” value under setting [1] came out at 54.6 nM and the “apparent Kd” value under setting [2] was found to be 442 nM.
Take “UAUUAGAUCCGAGGAUAUCCUUUUUUCUUACAUGAGGAUCACCCAUGUAAAGGGAUUGAGUUGUAGGAGAAGGCGGAUUUAGUU”: the “apparent Kd” value by setting is: under setting [3], 33.4 nM; under setting [4], 15.1 nM.
With “CGGCUGCUACGCCAGCUCGACGCACAGGAUAUGCUGUUACAUGAGGAUCACCCAUGUGGCCAAGAGCAGAAGGGUGAUUCGCGA”, the “apparent Kd” value under setting [3] was found to be 33.6 nM and the “apparent Kd” value under setting [4] is 35 nM.
For the sequence “AAAUUUAACGAAGGAUAUGGUUACAUGAGGAUCACCCAUGUAAUGGCUGUGAUAUUGAUUAAGUUCCAGAAGGUCGUAUACAUA”, the “apparent Kd” value is, setting by setting: under setting [1], 52.4 nM; under setting [2], 192 nM.
On to “UUUCUUGGGCAAGGAUAUCCUGUGCGGUUCCGGCUCGUGUCUGUCACAUGAGGAUCACCCAUGUGGGAGAAGGUGCCUGCGGUU”, for which the “apparent Kd” value reads like this: under setting [1], 6.26 nM; under setting [2], 6.64 nM.
For “AUCCUGCGAGGAUAUACAUAAUUUUUUUCAUUUUGACUCGAACAUGAGGAUCACCCAUGUAGAAGGUGCUACAC” the same measures were 36.7 nM and 32.5 nM.
With “GUAUGAGCGAUAGGAUAUACUGGGAUUGAAUGGGUAGAAGGAUUUCUAGUGGGAAAGACAUGAGGAUCACCCAUGUCGCGGACC”, the “apparent Kd” value under setting [3] was 37.9 nM and the “apparent Kd” value under setting [4] stood at 35.4 nM.
For “UUAAUUUUACAAGGAUAUCUAUUGUUAUUUCGACUUACAUGAGGAUCACCCAUGUUAAUAUAUUUAGAGAAGGUGUAUUUUCAG” the same measures were 99.4 nM and 52.4 nM.
Take “CUAAAUCAUGUAGGAUAUGCAUGGCGAAGCUACGCAGAAGGACAUGAGGAUCACCCAUGUCUCUCCGUCUGCAUACAGACGGAG”: the “apparent Kd” value under setting [1] turned out to be 20.1 nM and the “apparent Kd” value under setting [2] was determined as 123 nM.
For “UUUAGUUCAGGAUAUGUAGAUUUUAACAUGAGGAUCACCCAUGUAGAUCCUGAUCCUGCUACAGAAGGGAAUAUUU” the same measures were 23.1 nM and 25.1 nM.
Consider “UUUUAAUAAGAGAAGGAGCACUUCAUGAGGAUCACCCAUGUGUUAGUAGUUAGGAUAUUUAAUAACAUGAGGAUCACCCAUGUC”, for which the “apparent Kd” value by setting is: under setting [3], 159 nM; under setting [4], 123 nM.
Take “AGUUAUCAUGUAGGAUAUGCUUGAGGUAAGAAAGCAGAAGGACAUGAGGAUCACCCAUGUUAAUGAUACAGAUUUUAGUUUCUU”: the “apparent Kd” value runs as follows: under setting [1], 32.9 nM; under setting [2], 201 nM.
For “GUCAGCUCGUGAGGAUAUACAUCACUGCUUCGGCAGUGUAUUAAGAGCACAUGAGGAUCACCCAUGUAGAAGGCACGAGCUGAU” the same measures were 16.3 nM and 24.1 nM.
Regarding “AACUUGUCAGGAUAUCUUACAUUUGCAUCAUAGUUACCAUUGGAGAAGGGACAUGAGGAUCACCCAUGUUUGGU”, the “apparent Kd” value amounted to 41.3 nM under setting [1] and 39.3 nM under setting [2].
